Experimental data: ChEMBL document CHEMBL1128245, “Dual-acting thromboxane receptor antagonist/synthase inhibitors: synthesis and biological properties of [2-substituted-4-(3-pyridyl)-1,3-dioxan-5-yl] alkenoic acids” (J Med Chem, 1995)

What was measured:
[1] = tested on: Rattus norvegicus; assay: Ex vivo […] (TXA2 synthase) inhibitory activity after 1 hr of oral dosing (10 mg/kg) in the rat; type: functional
Summary of the method: (§1)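 Rats (n = 6) gavaged, anesthetized, aortic blood taken at 1, 3 or 5 h after dosing. A blood aliquot was challenged with collagen and TXB2 measured by radioimmunoassay; expressed as % inhibition of TXA2 synthase (±SEM).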

[2] = species: Homo sapiens; assay: In vitro inhibition of U-46,619-induced aggregation of unwashed human platelets.; type: functional; conditions: Homo sapiens; read-out: pA2 (converted)
Summary of the method: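 Citrated (3.2%) human venous blood spun at 200g for 10 min. Platelet-rich plasma aggregated with U46619 with or without several antagonist concentrations.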

[3] = tested on: Rattus norvegicus; assay: Ex vivo TXA2 ([…]) antagonist activity was determined for U-46,619 induced aggregation (dose ratio) after 5 hr of oral dosing (10 mg/kg) in the rat; type: functional
Summary of the method: (§2)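 Conscious rats (n = 6) dosed by oral gavage, then anesthetized and bled from the abdominal aorta at 1, 3 or 5 h. Platelet-rich plasma aggregated with U46619 before and after dosing to give a U46619 dose ratio. ">" values mark the maximum dose ratio achievable at the top U46619 concentration (1 × 10^-4 M).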

[4] = tested on: Rattus norvegicus; assay: Ex vivo TXA2 ([…]) antagonist activity was determined for U-46,619 induced aggregation (dose ratio) after 3 hr of oral dosing (10 mg/kg) in the rat; type: functional; summary of the method: as §2
[5] = tested on: Rattus norvegicus; assay: Ex vivo […] (TXA2 synthase) inhibitory activity after 3 hr of oral dosing (10 mg/kg) in the rat; type: functional; summary of the method: as §1
[6] = tested on: Rattus norvegicus; assay: Ex vivo […] (TXA2 synthase) inhibitory activity after 5 hr of oral dosing (10 mg/kg) in the rat; type: functional; summary of the method: as §1
[7] = molecular target: T1, Prostacyclin synthase (Homo sapiens, UniProt Q16647); assay: In vitro inhibition of Prostaglandin I2 synthase in cultured human endothelial cells
T1 sequence (Q16647 whole entry): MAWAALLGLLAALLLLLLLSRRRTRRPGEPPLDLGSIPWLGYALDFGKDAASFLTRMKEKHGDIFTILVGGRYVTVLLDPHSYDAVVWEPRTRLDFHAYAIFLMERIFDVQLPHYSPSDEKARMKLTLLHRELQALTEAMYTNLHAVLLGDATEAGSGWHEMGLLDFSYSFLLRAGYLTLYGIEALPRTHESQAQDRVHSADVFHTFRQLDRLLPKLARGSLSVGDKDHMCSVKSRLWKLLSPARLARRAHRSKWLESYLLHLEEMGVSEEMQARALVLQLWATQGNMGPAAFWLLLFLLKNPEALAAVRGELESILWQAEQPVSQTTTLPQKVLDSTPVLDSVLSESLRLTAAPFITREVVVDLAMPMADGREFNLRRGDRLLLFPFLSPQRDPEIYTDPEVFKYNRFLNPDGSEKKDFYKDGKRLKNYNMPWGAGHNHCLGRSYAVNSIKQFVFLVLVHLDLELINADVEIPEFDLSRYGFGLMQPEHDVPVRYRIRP

[8] = molecular target: T2, Thromboxane-A synthase (Homo sapiens, UniProt P24557); assay: In vitro Inhibition of thromboxane synthase from human blood platelet microsomes
T2 sequence (P24557 whole entry): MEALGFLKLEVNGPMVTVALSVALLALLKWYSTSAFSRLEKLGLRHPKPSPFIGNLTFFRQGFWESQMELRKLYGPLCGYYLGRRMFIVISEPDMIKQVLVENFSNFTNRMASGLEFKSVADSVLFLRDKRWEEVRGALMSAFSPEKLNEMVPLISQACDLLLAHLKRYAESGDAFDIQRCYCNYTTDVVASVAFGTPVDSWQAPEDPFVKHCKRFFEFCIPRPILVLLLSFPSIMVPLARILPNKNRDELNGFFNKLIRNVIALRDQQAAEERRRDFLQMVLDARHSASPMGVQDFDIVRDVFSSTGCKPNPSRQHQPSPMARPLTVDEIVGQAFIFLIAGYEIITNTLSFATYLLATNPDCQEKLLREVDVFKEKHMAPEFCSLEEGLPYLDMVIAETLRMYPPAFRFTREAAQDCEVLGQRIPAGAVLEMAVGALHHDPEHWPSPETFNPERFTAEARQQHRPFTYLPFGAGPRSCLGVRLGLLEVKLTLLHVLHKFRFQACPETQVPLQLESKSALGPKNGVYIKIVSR
Summary of the method: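 Human blood platelet microsomes incubated with [1-14C]arachidonic acid with or without inhibitor. Conversion to labeled thromboxane B2 quantified radiochromatographically. n = 2.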

[9] = tested on: Rattus norvegicus; assay: Ex vivo TXA2 ([…]) antagonist activity was determined for U-46,619 induced aggregation (dose ratio) after 1 hr of oral dosing (10 mg/kg) in the rat; type: functional; summary of the method: as §2
[10] = tested on: Thromboxane-A synthase (Canis familiaris); assay: Ex vivo […] (TXA2 synthase) inhibitory activity after 5 hr of oral dosing (1 mg/kg) in the dog; conditions: Canis lupus familiaris
[11] = tested on: Thromboxane-A synthase (Canis familiaris); assay: Ex vivo […] (TXA2 synthase) inhibitory activity after 8 hr of oral dosing (1 mg/kg) in the dog; conditions: Canis lupus familiaris
[12] = tested on: Thromboxane-A synthase (Canis familiaris); assay: Ex vivo […] (TXA2 synthase) inhibitory activity after 24 hr of oral dosing (1 mg/kg) in the dog; conditions: Canis lupus familiaris

Structure (SMILES)	IC50 [7]	IC50 [8]	inhibition [10]	inhibition [11]	inhibition [12]	Inhibition [1]	Kb [2]	Antagonist activity [3]	Antagonist activity [4]	Inhibition [5]	Inhibition [6]	Antagonist activity [9]
CC(C)(Oc1ccc(F)cc1)C1OCC(C/C=C\CCC(=O)O)C(c2cccnc2)O1 (stereo unspecified)	2000 nM	51 nM				93.2%	120 nM	4	4	80%	83%	6
N#Cc1ccccc1C1OCC(C/C=C\CCC(=O)O)C(c2cccnc2)O1 (stereo unspecified)	> 100000 nM	54 nM	91%	84%	82.6%		245 nM					
Cc1ccc(OC(C)(C)C2OCC(C/C=C\CCC(=O)O)C(c3cccnc3)O2)c(C#N)c1 (stereo in doubt; 7af)	12000 nM	25 nM					3.98 nM					
COc1ccc(OC(C)(C)C2OCC(C/C=C\CCC(=O)O)C(c3cccnc3)O2)cc1 (stereo unspecified)	> 100000 nM	41 nM					302 nM					
Cc1ccc(C#N)c(OC(C)(C)C2OCC(C/C=C\CCC(=O)O)C(c3cccnc3)O2)c1 (stereo unspecified)	> 100000 nM	50 nM					15.8 nM					

Now from value to compound, other results behind:

IC50 [7]	IC50 [8]	inhibition [10]	inhibition [11]	inhibition [12]	Structure (SMILES)	Inhibition [1]	Kb [2]	Antagonist activity [3]	Antagonist activity [4]	Inhibition [5]	Inhibition [6]	Antagonist activity [9]
< 1000 nM	< 10 nM				CC(C)(Oc1ccccc1[N+](=O)[O-])C1OCC(C/C=C\CCC(=O)O)C(c2cccnc2)O1 (stereo unspecified)	85.5%	11.2 nM	3	9	75.8%	63.2%	>57
73000 nM	66 nM				COC(=O)c1ccccc1OC(C)(C)C1OCC(C/C=C\CCC(=O)O)C(c2cccnc2)O1 (stereo unspecified)		64.6 nM					
